Assay results from ChEMBL document CHEMBL5724801, “EUbOPEN Chemogenomics Library - Multiplex” (2024).
“And” between values parts separate entries of the source, which are not always exact repeats. Identical values can stand only once.

System: Fibroblast
Experiment: Multiplex assay against human fibroblast
Assay type: toxicity, cell-based
Summary of the method: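 Tubulin, mitochondrial-mass and membrane-permeability phenotypes are per cents of healthy-nucleus cells. Cells were gated by CellPathfinder machine learning into Hoechst high-intensity objects or normal cells, normal cells into healthy, pyknosed or fragmented nuclei, and pyknosed cells into mitotic or apoptotic. Before that, live cells stained at seeding with Hoechst33342, BioTracker Green Microtubule Cytoskeleton Dye, MitoTracker Red and Annexin V Alexa Fluor 680 were imaged on a CQ1 microscope at 37°C and 5% CO2 after compound addition.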

[1] = 12 h, 1 µM, compound concentration 1 uM
[2] = 12 h, 10 µM, compound concentration 10 uM
[3] = 24 h, 1 µM, compound concentration 1 uM
[4] = 24 h, 10 µM, compound concentration 10 uM
[5] = 48 h, 1 µM, compound concentration 1 uM
[6] = 48 h, 10 µM, compound concentration 10 uM

O=C1N=C(NCc2cccs2)S/C1=C\c1ccc2ncccc2c1
Population Apoptotic (%) [1]: 15.79% and 17.07%
Population Healthy Nuclei (%) [1]: 66.3% and 76.85%
Population Hoechst High Intensity Objects (%) [1]: 0%
Population Membrane Permeable-Phenotype (%) [1]: 3.28% and 1.28%
Population Mitochondria Different-Phenotype (%) [1]: 4.92% and 6.41%
Population Mitotic Cells (%) [1]: 84.21% and 82.93%
Population Normal (%) [1]: 100%
Population Pyknosed Nuclei (%) [1]: 20.65% and 20.2%
Population Tubulin-Different-Phenotype (%) [1]: 6.56% and 12.82%
Total Cell Count [1]: 184 and 203
Population Apoptotic (%) [2]: 20.69% and 27.27%
Population Healthy Nuclei (%) [2]: 61.15% and 75.14%
Population Hoechst High Intensity Objects (%) [2]: 0%
Population Membrane Permeable-Phenotype (%) [2]: 14.58% and 10.29%
Population Mitochondria Different-Phenotype (%) [2]: 25% and 16.91%
Population Mitotic Cells (%) [2]: 79.31% and 72.73%
Population Normal (%) [2]: 100%
Population Pyknosed Nuclei (%) [2]: 18.47% and 18.23%
Population Tubulin-Different-Phenotype (%) [2]: 34.38% and 55.15%
Total Cell Count [2]: 157 and 181
Population Apoptotic (%) [3]: 14.29% and 17.86%
Population Fragmented Nuclei (%) [3]: 10.34% and 5.09%
Population Healthy Nuclei (%) [3]: 72.41% and 81.94%
Population Hoechst High Intensity Objects (%) [3]: 0%
Population Membrane Permeable-Phenotype (%) [3]: 4.08% and 3.39%
Population Mitochondria Different-Phenotype (%) [3]: 5.44% and 3.39%
Population Mitotic Cells (%) [3]: 85.71% and 82.14%
Population Normal (%) [3]: 100%
Population Pyknosed Nuclei (%) [3]: 17.24% and 12.96%
Population Tubulin-Different-Phenotype (%) [3]: 7.48% and 19.77%
Total Cell Count [3]: 203 and 216
Population Apoptotic (%) [4]: 19.05% and 33.33%
Population Fragmented Nuclei (%) [4]: 12.93% and 9.6%
Population Healthy Nuclei (%) [4]: 72.79% and 76.84%
Population Hoechst High Intensity Objects (%) [4]: 0%
Population Membrane Permeable-Phenotype (%) [4]: 11.21% and 5.88%
Population Mitochondria Different-Phenotype (%) [4]: 23.36% and 20.59%
Population Mitotic Cells (%) [4]: 80.95% and 66.67%
Population Normal (%) [4]: 100%
Population Pyknosed Nuclei (%) [4]: 14.29% and 13.56%
Population Tubulin-Different-Phenotype (%) [4]: 49.53% and 66.91%
Total Cell Count [4]: 147 and 177
Population Apoptotic (%) [5]: 14.81% and 21.05%
Population Fragmented Nuclei (%) [5]: 8.85% and 4.11%
Population Healthy Nuclei (%) [5]: 79.2% and 87.21%
Population Hoechst High Intensity Objects (%) [5]: 0%
Population Membrane Permeable-Phenotype (%) [5]: 1.12% and 4.19%
Population Mitochondria Different-Phenotype (%) [5]: 8.38% and 5.76%
Population Mitotic Cells (%) [5]: 85.19% and 78.95%
Population Normal (%) [5]: 100%
Population Pyknosed Nuclei (%) [5]: 11.95% and 8.68%
Population Tubulin-Different-Phenotype (%) [5]: 6.7% and 19.37%
Total Cell Count [5]: 226 and 219
Population Apoptotic (%) [6]: 44.44% and 38.89%
Population Fragmented Nuclei (%) [6]: 18.54% and 16.67%
Population Healthy Nuclei (%) [6]: 75.5% and 74.24%
Population Hoechst High Intensity Objects (%) [6]: 0%
Population Membrane Permeable-Phenotype (%) [6]: 2.63% and 12.24%
Population Mitochondria Different-Phenotype (%) [6]: 33.33% and 14.29%
Population Mitotic Cells (%) [6]: 55.56% and 61.11%
Population Normal (%) [6]: 100%
Population Pyknosed Nuclei (%) [6]: 5.96% and 9.09%
Population Tubulin-Different-Phenotype (%) [6]: 47.37% and 63.95%
Total Cell Count [6]: 151 and 198

CCn1c(-c2nc3cc(C(=O)N4CCCC(N)C4)ccc3n2C)cc2ccccc21.Cl (stereo not given)
Population Fragmented Nuclei (%) [1]: 17% [middle of 4 runs]
Population Healthy Nuclei (%) [1]: 67% and 54% and 55.75% and 78.2%
Population Hoechst High Intensity Objects (%) [1]: 3% and 5% and 0%
Population Membrane Permeable-Phenotype (%) [1]: 0% and 2% and 1.03% and 4.85%
Population Mitotic Cells (%) [1]: 77.42% [middle of 4 runs]
Population Normal (%) [1]: 96% and 94% and 100%
Population Pyknosed Nuclei (%) [1]: 15% and 23% and 28.16% and 14.69%
Population Tubulin-Different-Phenotype (%) [1]: 27% and 41% and 21.65% and 21.21%
Total Cell Count [1]: 128 and 167 and 174 and 211
Population Healthy Nuclei (%) [2]: 63% and 37% and 62.74% and 73.72%
Population Hoechst High Intensity Objects (%) [2]: 1% and 3% and 0%
Population Membrane Permeable-Phenotype (%) [2]: 0% and 10.3% and 7.87%
Population Mitochondria Different-Phenotype (%) [2]: 18% and 19% and 29.7% and 27.78%
Population Mitotic Cells (%) [2]: 58% and 61% and 89.16% and 71.43%
Population Normal (%) [2]: 98% and 96% and 100%
Population Pyknosed Nuclei (%) [2]: 29% [middle of 4 runs]
Population Tubulin-Different-Phenotype (%) [2]: 69% and 80% and 72.73% and 81.48%
Total Cell Count [2]: 221 and 186 and 263 and 293
Population Fragmented Nuclei (%) [3]: 22% [middle of 4 runs]
Population Healthy Nuclei (%) [3]: 68% and 54% and 66.49% and 74.56%
Population Hoechst High Intensity Objects (%) [3]: 0% and 9%
Population Membrane Permeable-Phenotype (%) [3]: 0% and 3% and 2.33% and 7.06%
Population Mitotic Cells (%) [3]: 70.59% [middle of 4 runs]
Population Normal (%) [3]: 99% and 90% and 100%
Population Pyknosed Nuclei (%) [3]: 17% [middle of 4 runs]
Population Tubulin-Different-Phenotype (%) [3]: 30% [middle of 4 runs]
Total Cell Count [3]: 127 and 184 and 194 and 228
Population Healthy Nuclei (%) [4]: 66% and 46% and 70.93% and 75.81%
Population Hoechst High Intensity Objects (%) [4]: 3% and 4% and 0%
Population Membrane Permeable-Phenotype (%) [4]: 0% and 2% and 4.95% and 6.19%
Population Mitochondria Different-Phenotype (%) [4]: 40.95% [middle of 4 runs]
Population Mitotic Cells (%) [4]: 45.1% [middle of 4 runs]
Population Normal (%) [4]: 96% and 95% and 100%
Population Pyknosed Nuclei (%) [4]: 23% [middle of 4 runs]
Population Tubulin-Different-Phenotype (%) [4]: 76% and 82% and 83.33% and 85.24%
Total Cell Count [4]: 231 and 189 and 313 and 277
Population Healthy Nuclei (%) [5]: 67% and 51% and 79.63% and 83.64%
Population Hoechst High Intensity Objects (%) [5]: 2% and 5% and 0%
Population Membrane Permeable-Phenotype (%) [5]: 1% and 2% and 1.16% and 4.47%
Population Normal (%) [5]: 97% and 94% and 100%
Population Pyknosed Nuclei (%) [5]: 8% and 15% and 6.02% and 7.01%
Total Cell Count [5]: 137 and 193 and 216 and 214
Population Apoptotic (%) [6]: 76.92% [middle of 4 runs]
Population Healthy Nuclei (%) [6]: 72% and 57% and 86.19% and 89.14%
Population Hoechst High Intensity Objects (%) [6]: 3% and 0%
Population Membrane Permeable-Phenotype (%) [6]: 0% and 3.83% and 7.75%
Population Mitochondria Different-Phenotype (%) [6]: 22% and 16% and 24.74% and 18.08%
Population Normal (%) [6]: 96% and 100%
Population Pyknosed Nuclei (%) [6]: 8% and 3.3% and 4.28%
Population Tubulin-Different-Phenotype (%) [6]: 85% and 61.67% and 81.55%
Total Cell Count [6]: 232 and 231 and 333 and 304

COc1cc2ncnc(Nc3ccc(Oc4ccccc4)cc3C)c2cc1OC.Cl
Population Apoptotic (%) [1]: 11.11% and 23.33%
Population Fragmented Nuclei (%) [1]: 12.3% and 7.85%
Population Healthy Nuclei (%) [1]: 63.64% and 76.44%
Population Hoechst High Intensity Objects (%) [1]: 0%
Population Membrane Permeable-Phenotype (%) [1]: 5.04% and 3.42%
Population Mitochondria Different-Phenotype (%) [1]: 8.4% and 12.33%
Population Mitotic Cells (%) [1]: 88.89% and 76.67%
Population Normal (%) [1]: 100%
Population Pyknosed Nuclei (%) [1]: 24.06% and 15.71%
Population Tubulin-Different-Phenotype (%) [1]: 15.13% and 13.7%
Total Cell Count [1]: 187 and 191
Population Apoptotic (%) [2]: 10.77% and 17.02%
Population Fragmented Nuclei (%) [2]: 14.61% and 11.16%
Population Healthy Nuclei (%) [2]: 48.88% and 68.67%
Population Hoechst High Intensity Objects (%) [2]: 0%
Population Membrane Permeable-Phenotype (%) [2]: 3.45% and 10.62%
Population Mitochondria Different-Phenotype (%) [2]: 29.89% and 25%
Population Mitotic Cells (%) [2]: 89.23% and 82.98%
Population Normal (%) [2]: 100%
Population Pyknosed Nuclei (%) [2]: 36.52% and 20.17%
Population Tubulin-Different-Phenotype (%) [2]: 58.62% and 66.88%
Total Cell Count [2]: 178 and 233
Population Apoptotic (%) [3]: 0% and 16.67%
Population Fragmented Nuclei (%) [3]: 10.95% and 4.57%
Population Healthy Nuclei (%) [3]: 74.29% and 80.2%
Population Hoechst High Intensity Objects (%) [3]: 0%
Population Membrane Permeable-Phenotype (%) [3]: 5.77% and 1.9%
Population Mitochondria Different-Phenotype (%) [3]: 7.05% and 6.33%
Population Mitotic Cells (%) [3]: 100% and 83.33%
Population Normal (%) [3]: 100%
Population Pyknosed Nuclei (%) [3]: 14.76% and 15.23%
Population Tubulin-Different-Phenotype (%) [3]: 15.38% and 12.66%
Total Cell Count [3]: 210 and 197
Population Fragmented Nuclei (%) [4]: 20.69% and 12.5%
Population Healthy Nuclei (%) [4]: 59.48% and 79.49%
Population Hoechst High Intensity Objects (%) [4]: 0%
Population Membrane Permeable-Phenotype (%) [4]: 4.35% and 4.03%
Population Mitochondria Different-Phenotype (%) [4]: 25.36% and 23.39%
Population Mitotic Cells (%) [4]: 95.65% and 76%
Population Normal (%) [4]: 100%
Population Pyknosed Nuclei (%) [4]: 19.83% and 8.01%
Population Tubulin-Different-Phenotype (%) [4]: 65.22% and 70.16%
Total Cell Count [4]: 232 and 312
Population Apoptotic (%) [5]: 14.29% and 18.75%
Population Fragmented Nuclei (%) [5]: 14.46% and 12.14%
Population Healthy Nuclei (%) [5]: 77.11% and 80.1%
Population Hoechst High Intensity Objects (%) [5]: 0%
Population Membrane Permeable-Phenotype (%) [5]: 1.04% and 1.21%
Population Mitochondria Different-Phenotype (%) [5]: 11.98% and 4.85%
Population Mitotic Cells (%) [5]: 85.71% and 81.25%
Population Normal (%) [5]: 100%
Population Pyknosed Nuclei (%) [5]: 8.43% and 7.77%
Population Tubulin-Different-Phenotype (%) [5]: 8.33% and 15.76%
Total Cell Count [5]: 249 and 206
Population Apoptotic (%) [6]: 14.29% and 28.57%
Population Fragmented Nuclei (%) [6]: 17.05% and 16.67%
Population Healthy Nuclei (%) [6]: 78.98% and 81.45%
Population Hoechst High Intensity Objects (%) [6]: 0%
Population Membrane Permeable-Phenotype (%) [6]: 4.68% and 4.95%
Population Mitochondria Different-Phenotype (%) [6]: 11.15% and 6.93%
Population Mitotic Cells (%) [6]: 85.71% and 71.43%
Population Normal (%) [6]: 100%
Population Pyknosed Nuclei (%) [6]: 3.98% and 1.88%
Population Tubulin-Different-Phenotype (%) [6]: 51.8% and 63.04%
Total Cell Count [6]: 352 and 372
